Measured values reported in ChEMBL document CHEMBL3352355, “Synthesis of novel polysubstituted (2SR,4RS)-2-heteroaryltetrahydro-1,4-epoxy-1-benzazepines and cis-2-heteroaryl-4-hydroxytetrahydro-1H-1-benzazepines as antiparasitic agents” (Eur J Med Chem, 2014).

What was measured:
[1] = Selectivity index, ratio of CC50 for African green monkey Vero cells to IC50 for epimastigote stage of Trypanosoma cruzi; type: functional
Summary of the method: (§1)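 Selectivity index was calculated as CC50 in Vero (T. cruzi) or THP-1 (L. infantum) cells divided by parasite IC50. Both values came from 72 h mammalian-cell MTT assays and the parasite assays; SI ≥ 3 was defined as parasite-selective.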

[2] = Selectivity index, ratio of CC50 for human THP1 cells to IC50 for promastigote stage of Leishmania infantum; type: functional, THP-1; summary of the method: as §1
Trypanosoma cruzi [3] = assay: Antiparasitic activity against epimastigote stage of Trypanosoma cruzi infected in Vero cells assessed as parasite growth inhibition […] by hemocytometery; type: functional, organism-based
Summary of the method: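 Exponential-phase T. cruzi Sylvio X10 epimastigotes (LIT medium with hiFCS) or L. (L.) infantum MHOM/BR/74/PP75 promastigotes (RPMI 1640, hemin, HEPES, 10% hiFCS) were exposed to threefold serial dilutions (0.3–300 µg/mL) for 72 h at 28 °C. Viable parasites were counted by hemocytometer with 0.25% eosin yellow. IC50 came from sigmoidal regression, given as mean ± SD.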

[4] = Cytotoxicity against African green monkey Vero cells; type: cell-based; details: chlorocebus sabaeus
Summary of the method: (§2)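 Vero monolayers or THP-1 cells (made adherent with 10 ng/mL PMA), in RPMI 1640 with 10% hiFCS, were exposed to compound (0.3–300 µg/mL) for 72 h at 37 °C, 5% CO2. Viability was measured by MTT, with formazan dissolved in DMSO and read at 580 nm. % cytotoxicity was calculated against untreated cells; CC50 came from sigmoidal regression, given as mean ± SD.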

Leishmania infantum [5] = assay: Antiparasitic activity against promastigote stage of Leishmania infantum assessed as parasite growth inhibition after 72 hrs by hemocytometery
Trypanosoma cruzi [6] = assay: Antiparasitic activity against amastigote stage of Trypanosoma cruzi infected in Vero cells assessed as parasite growth inhibition after 24 hrs by hemocytometery; type: functional, organism-based; details: Trypanosoma cruzi, Vero, 24 h; read-out: IC50
Summary of the method: (§3)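 Host cells were Vero for T. cruzi (infected with tissue-derived trypomastigotes) and THP-1 (PMA-transformed, 10 ng/mL) for L. (L.) infantum (infected with late-phase promastigotes), at 1:10 cell:parasite for 24 h. Serial dilutions were given as two doses, the second on day 3 with a medium change. Read-out was % infected cells on methanol-fixed, Giemsa-stained slides (300 cells). IC50 came from sigmoidal regression; experiments in duplicate, concentrations in triplicate.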

Leishmania infantum [7] = assay: Antiparasitic activity against amastigote stage of Leishmania infantum infected in THP1 cells assessed as parasite growth inhibition after 24 hrs by hemocytometery; type: functional, organism-based, THP-1; details: Leishmania infantum, THP-1, 24 h; read-out: IC50; summary of the method: as §3
[8] = Cytotoxicity against human THP1 cells; type: cell-based; details: THP-1 cells; summary of the method: as §2
[9] = Selectivity index, ratio of CC50 for African green monkey Vero cells to IC50 for amastigote stage of Trypanosoma cruzi; type: functional; summary of the method: as §1

Row | SMILES | Selectivity Index [1] | Selectivity Index [2] | IC50 (Trypanosoma cruzi [3]) | CC50 [4] | IC50 (Leishmania infantum [5]) | IC50 (Trypanosoma cruzi [6]) | IC50 (Leishmania infantum [7]) | CC50 [8] | Selectivity Index [9]
1 | Cn1cccc1[C@@H]1C[C@H]2Cc3cc(F)ccc3N1O2 (mixture of isomers) | 1.3 | 6.9 | 414 µM | 533 µM | 316 µM | > 387 µM | > 387 µM | 2180 µM | 
2 | Cc1ccc([C@@H]2C[C@H]3Cc4ccccc4N2O3)s1 (racemic) | 6 | 9.6 | 147 µM | 878 µM | 52 µM | 91.5 µM | > 389 µM | 497 µM | 9.6
3 | Brc1ccc([C@@H]2C[C@H]3Cc4ccccc4N2O3)s1 (racemic) | 28.9 | 34.7 | 62.2 µM | 1800 µM | 36.1 µM | 137 µM | > 312 µM | 1250 µM | 13.2
4 | Clc1ccc2c(c1)C[C@@H]1C[C@@H](c3cccs3)N2O1 (racemic) | >14.2 | >17.5 | 25.4 µM | > 361 µM | 20.7 µM | > 120 µM | > 120 µM | > 361 µM | 
5 | Cc1ccc([C@@H]2C[C@H]3Cc4cc(Cl)ccc4N2O3)s1 (racemic) | 46.1 | >63.8 | 24.8 µM | 1140 µM | 32.3 µM | 101 µM | > 344 µM | > 2060 µM | 11.3
6 | Cc1ccsc1[C@@H]1C[C@H]2Cc3cc(Cl)ccc3N1O2 (racemic) | 15.6 | 7.7 | 11.7 µM | 183 µM | 32.3 µM | 99 µM | > 344 µM | 250 µM | 1.9
7 | Cc1ccc([C@@H]2C[C@H]3Cc4cc(F)ccc4N2O3)s1 (racemic) | 30.6 | 2.5 | 30.9 µM | 944 µM | 92 µM | > 364 µM | > 121 µM | 234 µM | 
8 | Cc1ccc([C@@H]2C[C@H]3Cc4cc(OC(F)(F)F)ccc4N2O3)s1 (racemic) | 3.9 | 26.8 | 43.9 µM | 170 µM | 10.5 µM | > 293 µM | > 293 µM | 282 µM | 
9 | c1coc([C@@H]2C[C@H]3Cc4ccccc4N2O3)c1 (racemic) | 6.8 | 14.7 | 229 µM | 1560 µM | 45.3 µM | > 440 µM | > 440 µM | 663 µM | 
10 | O=[N+]([O-])c1ccc([C@@H]2C[C@H]3Cc4ccccc4N2O3)o1 (racemic) | 1 | 2.2 | 53 µM | 51.4 µM | 107 µM | > 122 µM | > 368 µM | 234 µM | 
11 | Clc1ccc2c(c1)C[C@@H]1C[C@@H](c3ccco3)N2O1 (racemic) | 6.7 | >24.3 | 53.1 µM | 353 µM | 47.3 µM |  | > 128 µM | > 1150 µM | 
12 | Cc1ccc([C@@H]2C[C@H]3Cc4cc(F)ccc4N2O3)o1 (racemic) | 5.6 | 3.3 | 192 µM | 1080 µM | 102 µM | > 386 µM | > 128 µM | 338 µM | 
13 | O=[N+]([O-])c1ccc([C@@H]2C[C@H]3Cc4cc(OC(F)(F)F)ccc4N2O3)o1 (racemic) |  | 6.1 | > 843 µM | 214 µM | 66.6 µM | > 281 µM | > 281 µM | 404 µM | 
14 | Fc1ccc2c(c1)C[C@@H]1C[C@@H](c3ccoc3)N2O1 (racemic) | >8.1 | 11.9 | 151 µM | > 1220 µM | 103 µM | > 408 µM | > 408 µM | > 1220 µM | 
15 | FC(F)(F)Oc1ccc2c(c1)C[C@@H]1C[C@@H](c3ccoc3)N2O1 (racemic) | 0.9 | >76.6 | 192 µM | 180 µM | 25.2 µM | > 107 µM | > 322 µM | > 1930 µM | 
16 | Cc1ccsc1[C@@H]1C[C@H](O)Cc2ccccc2N1 (relative stereo) | 4.3 | 3.7 | 143 µM | 616 µM | 156 µM | > 128 µM | > 128 µM | 579 µM | 
17 | O[C@@H]1Cc2cc(Cl)ccc2N[C@H](c2cccs2)C1 (relative stereo) | 1.7 | 2.3 | 95.1 µM | 164 µM | 49.5 µM | > 119 µM | > 119 µM | 115 µM | 
18 | Cc1ccc([C@@H]2C[C@H](O)Cc3cc(Cl)ccc3N2)s1 (relative stereo) | 10.5 | >31.8 | 14.6 µM | 154 µM | 64.4 µM | > 114 µM | > 341 µM | > 2050 µM | 
19 | O[C@@H]1Cc2cc(F)ccc2N[C@H](c2cccs2)C1 (relative stereo) | 0.3 | 1.6 | 764 µM | 218 µM | 120 µM | > 380 µM | > 380 µM | 190 µM | 
20 | O[C@@H]1Cc2cc(OC(F)(F)F)ccc2N[C@H](c2ccoc2)C1 (relative stereo) | 0.2 | 10.7 | 602 µM | 95.4 µM | 43.1 µM | > 106 µM | > 106 µM | 460 µM | 
21 | CC1CS(=O)(=O)CCN1/N=C/c1ccc([N+](=O)[O-])o1 (configuration not stated) [NIFURTIMOX] | 17 |  | 4 µM | 67.5 µM |  | 1.6 µM |  |  | 43
